≈ marks a conversion by molar mass, not a printed value.
Columns and labels:
TERT-RPE1 [1] = test: Cytotoxicity against human RPE1 cells assessed as reduction in cell viability after 48 hrs by ATPlite-based luminescent assay; settings: RPE-1, 48 h
Summary of the method: (§1)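 Cells were grown […] with 10% FBS, glutamax, NEAA and pen/strep at 37 °C, 5% CO2. Media were DMEM for RPE-1, HepG2 and BJ (BJ plus 10 ng/ml bFGF), F-12K for PC3, and IMDM for K562/HL-60. Cells were seeded at 500 per well and dosed from DMSO at 12 concentrations, 40 µM to 1 nM, in triplicate. After 48 h, intracellular ATP was read by luminescence. ED50 was obtained by variable-slope nonlinear regression.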

BJ = test: Cytotoxicity against human BJ cells assessed as reduction in cell viability after 48 hrs by ATPlite-based luminescent assay; summary of the method: as §1
K562 [2] = test: Cytotoxicity against human K562 cells assessed as reduction in cell viability after 48 hrs by ATPlite-based luminescent assay; settings: K562, 48 h; summary of the method: as §1
HL-60 [3] = test: Cytotoxicity against human HL60 cells assessed as reduction in cell viability after 48 hrs by ATPlite-based luminescent assay; settings: HL-60, 48 h; summary of the method: as §1
PC-3 [4] = test: Cytotoxicity against human PC3 cells assessed as reduction in cell viability after 48 hrs by ATPlite-based luminescent assay; settings: PC-3, 48 h; summary of the method: as §1
MCF7 = test: Cytotoxicity against human MCF7 cells assessed as reduction in cell viability after 48 hrs by ATPlite-based luminescent assay; settings: MCF7, 48 h
HepG2 [5] = test: Cytotoxicity against human HepG2 cells assessed as reduction in cell viability after 48 hrs by ATPlite-based luminescent assay; settings: HepG2, 48 h; summary of the method: as §1
TERT-RPE1 [6] = test: Induction of apoptosis in human RPE1 cells assessed as caspase 3/7 activity after 24 hrs by caspase-glo luminescent assay; format: cell-based; settings: RPE-1, 24 h
Summary of the method: (§2)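 Cells were seeded at 500 per well in their growth media and exposed to 12 concentrations from 40 µM to 1 nM, delivered from DMSO, in triplicate. After 24 h, caspase-3/7 activity was read by Caspase-Glo luminescence. Data were normalized and ED50 was fitted by variable-slope nonlinear regression.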

K562 [7] = test: Induction of apoptosis in human K562 cells assessed as caspase 3/7 activity after 24 hrs by caspase-glo luminescent assay; format: cell-based; settings: K562, 24 h; summary of the method: as §2
HL-60 [8] = test: Induction of apoptosis in human HL60 cells assessed as caspase 3/7 activity after 24 hrs by caspase-glo luminescent assay; format: cell-based; settings: HL-60, 24 h; summary of the method: as §2
PC-3 [9] = test: Induction of apoptosis in human PC3 cells assessed as caspase 3/7 activity after 24 hrs by caspase-glo luminescent assay; format: cell-based; settings: PC-3, 24 h; summary of the method: as §2
HepG2 [10] = test: Induction of apoptosis in human HepG2 cells assessed as caspase 3/7 activity after 24 hrs by caspase-glo luminescent assay; format: cell-based; settings: HepG2, 24 h; summary of the method: as §2
Staphylococcus aureus [11] = test: Antibacterial activity against Staphylococcus aureus ATCC 6538 after 24 hrs by microdilution assay; format: functional; settings: ATCC 6538, 24 h
Staphylococcus aureus [12] = test: Antibacterial activity against methicillin-resistant Staphylococcus aureus HK5996/08 clinical isolate after 24 hrs by microdilution assay; format: functional; settings: HK5996/08, 24 h
[13] = system: Staphylococcus epidermidis; test: Antibacterial activity against Staphylococcus epidermidis HK6966/08 clinical isolate after 24 hrs by microdilution assay; format: functional; settings: HK6966/08, 24 h
Enterococcus sp. [14] = test: Antibacterial activity against Enterococcus sp. HK14365/08 clinical isolate after 24 hrs by microdilution assay; format: functional; settings: HK14365/08, 24 h
Escherichia coli [15] = test: Antibacterial activity against Escherichia coli ATCC 8739 after 24 hrs by microdilution assay; format: functional; settings: ATCC 8739, 24 h
Summary of the method: (§3)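 Broth microdilution in Mueller-Hinton medium buffered to pH 7.4 (±0.2), with DMSO as diluent at no more than 2% final. Compounds were tested as 2-fold serial dilutions from 2000 to 0.488 µmol/l. The inoculum was 0.5 McFarland (1.5×10^8 cfu/ml). Plates were held at 37 °C and read visually at 24 and 48 h. MIC was taken as 95% growth inhibition versus control, determined twice in duplicate.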

Klebsiella pneumoniae [16] = test: Antibacterial activity against Klebsiella pneumoniae HK11750/08 clinical isolate after 24 hrs by microdilution assay; format: functional; settings: HK11750/08, 24 h
Klebsiella pneumoniae [17] = test: Antibacterial activity against Klebsiella pneumoniae HK14368/08 clinical isolate after 24 hrs by microdilution assay; format: functional; settings: HK14368/08, 24 h
Pseudomonas aeruginosa [18] = test: Antibacterial activity against Pseudomonas aeruginosa ATCC 9027 after 24 hrs by microdilution assay; format: functional; settings: ATCC 9027, 24 h; summary of the method: as §3
Staphylococcus aureus [19] = test: Antibacterial activity against Staphylococcus aureus ATCC 6538 after 48 hrs by microdilution assay; format: functional; settings: ATCC 6538, 48 h
Staphylococcus aureus [20] = test: Antibacterial activity against methicillin-resistant Staphylococcus aureus HK5996/08 clinical isolate after 48 hrs by microdilution assay; format: functional; settings: HK5996/08, 48 h
[21] = system: Staphylococcus epidermidis; test: Antibacterial activity against Staphylococcus epidermidis HK6966/08 clinical isolate after 48 hrs by microdilution assay; format: functional; settings: HK6966/08, 48 h
Enterococcus sp. [22] = test: Antibacterial activity against Enterococcus sp. HK14365/08 clinical isolate after 48 hrs by microdilution assay; format: functional; settings: HK14365/08, 48 h
Escherichia coli [23] = test: Antibacterial activity against Escherichia coli ATCC 8739 after 48 hrs by microdilution assay; format: functional; settings: ATCC 8739, 48 h; summary of the method: as §3
Klebsiella pneumoniae [24] = test: Antibacterial activity against Klebsiella pneumoniae HK11750/08 clinical isolate after 48 hrs by microdilution assay; format: functional; settings: HK11750/08, 48 h
Klebsiella pneumoniae [25] = test: Antibacterial activity against Klebsiella pneumoniae HK14368/08 clinical isolate after 48 hrs by microdilution assay; format: functional; settings: HK14368/08, 48 h
Pseudomonas aeruginosa [26] = test: Antibacterial activity against Pseudomonas aeruginosa ATCC 9027 after 48 hrs by microdilution assay; format: functional; settings: ATCC 9027, 48 h; summary of the method: as §3

SMILES	IC50 (TERT-RPE1 [1]) [µM]	IC50 (BJ) [µM]	IC50 (K562 [2]) [µM]	IC50 (HL-60 [3]) [µM]	IC50 (PC-3 [4]) [µM]	IC50 (MCF7) [µM]	IC50 (HepG2 [5]) [µM]	IC50 (TERT-RPE1 [6]) [µM]	IC50 (K562 [7]) [µM]	IC50 (HL-60 [8]) [µM]	IC50 (PC-3 [9]) [µM]	IC50 (HepG2 [10]) [µM]	MIC95 (Staphylococcus aureus [11]) [µM]	MIC95 (Staphylococcus aureus [12]) [µM]	MIC95 [13] [µM]	MIC95 (Enterococcus sp. [14]) [µM]	MIC95 (Escherichia coli [15]) [µM]	MIC95 (Klebsiella pneumoniae [16]) [µM]	MIC95 (Klebsiella pneumoniae [17]) [µM]	MIC95 (Pseudomonas aeruginosa [18]) [µM]	further results
COc1ccc(C2=C(c3ccc(S(C)(=O)=O)cc3)COC2=O)cc1	> 40	> 40	> 40	> 40	> 40	> 40	> 40	> 40	> 40	> 40	> 40	> 40	> 500	> 500	> 500	> 500	> 500	> 500	> 500	> 500	MIC95 (Staphylococcus aureus [19]): > 500 µM; MIC95 (Staphylococcus aureus [20]): > 500 µM; MIC95 [21]: > 500 µM; MIC95 (Enterococcus sp. [22]): > 500 µM; MIC95 (Escherichia coli [23]): > 500 µM; MIC95 (Klebsiella pneumoniae [24]): > 500 µM; MIC95 (Klebsiella pneumoniae [25]): > 500 µM; MIC95 (Pseudomonas aeruginosa [26]): > 500 µM
COc1ccc(C2=C(c3ccc(OC)c(OC)c3)C(CO)OC2=O)cc1 (stereo unspecified)	> 40	> 40	> 40	> 40	> 40	> 40	> 40	> 40	> 40	> 40	> 40	> 40	125 (≈ 44.5 µg/mL)	125 (≈ 44.5 µg/mL)	62.5 (≈ 22.3 µg/mL)	> 125	> 125	> 125	> 125	> 125	MIC95 (Staphylococcus aureus [19]): 125 µM (≈ 44.5 µg/mL); MIC95 (Staphylococcus aureus [20]): 125 µM (≈ 44.5 µg/mL); MIC95 [21]: 62.5 µM (≈ 22.3 µg/mL); MIC95 (Enterococcus sp. [22]): > 125 µM; MIC95 (Escherichia coli [23]): > 125 µM; MIC95 (Klebsiella pneumoniae [24]): > 125 µM; MIC95 (Klebsiella pneumoniae [25]): > 125 µM; MIC95 (Pseudomonas aeruginosa [26]): > 125 µM

From ChEMBL document CHEMBL4251593, “Nontoxic combretafuranone analogues with high in vitro antibacterial activity” (Eur J Med Chem, 2018)
